Data: ChEMBL document CHEMBL5346974, “Discovery of 5-Phenylpyrazolopyrimidinone Analogs as Potent Antitrypanosomal Agents with In Vivo Efficacy” (J Med Chem, 2023)
Activity calls are given as the source filed them. No cut-off for these calls is given here.

Experiments:
Assay type in all cases: functional, organism-based
[1] = test system: Trypanosoma brucei brucei; experiment: In vivo antitrypanosomal activity against Trypanosoma brucei brucei infected stage-I mouse model of HAT assessed as clearance of peripheral blood parasites at 50 mg/kg, po twice daily for 5 consecutive days; conditions: time 5.0 day
Procedure, shortened: (§1)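 Mice in groups of three were infected IP with 10^4 T. b. brucei Squib 427 […]. Parasitemia was checked by tail-vein blood microscopy up to 63 dpi, plus SL RNA qPCR on survivors.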

[2] = test system: Trypanosoma brucei brucei; experiment: In vivo antitrypanosomal activity against Trypanosoma brucei brucei infected stage-I mouse model of HAT assessed as clearance of peripheral blood parasites at 50 mg/kg, po twice daily for 5 consecutive days measured for 60 days of post infection; conditions: time 60.0 day; procedure, shortened: as §1
[3] = test system: Trypanosoma brucei brucei; experiment: In vivo antitrypanosomal activity against Trypanosoma brucei brucei infected stage-I po dosed mouse model of HAT assessed as clearance of parasitemia treated twice daily for 5 consecutive days; conditions: dose 6.25-50 mg/kg, time 5.0 day; procedure, shortened: as §1

Cc1ccc(C(=O)Nc2ccc(S(=O)(=O)O)c3cc(S(=O)(=O)O)cc(S(=O)(=O)O)c23)cc1NC(=O)c1cccc(NC(=O)Nc2cccc(C(=O)Nc3cc(C(=O)Nc4ccc(S(=O)(=O)O)c5cc(S(=O)(=O)O)cc(S(=O)(=O)O)c45)ccc3C)c2)c1
Activity [1]: Active

CC(C)c1n[nH]c2c(=O)[nH]c(-c3ccc(F)cc3)nc12
Activity [2]: Active | Activity [3]: Dose-Dependent Effect
